Experimental findings from ChEMBL document CHEMBL4257552, “2-Aminobenzimidazoles as antibiofilm agents against Salmonella enterica serovar Typhimurium” (Medchemcomm, 2018) are described below.

A word on the IC50: it is the concentration needed to halve the response being measured.

The test system of the first series is Salmonella typhimurium. The series is described as follows: Inhibition of planktonic growth of Salmonella typhimurium ATCC 14028 after 2 to 24 hrs. The series is classed as organism-based. Conditions: salmonella enterica subsp. enterica serovar typhimurium. The method, boiled down:
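Overnight TSB culture diluted into fresh 1:20 TSB (OD600 0.08), 3 mL tubes with compound or untreated control, shaken at 30 °C. Samples at 2, 4, 6, 8 and 24 h serially diluted in 1:20 TSB, plated on nutrient agar, incubated overnight at 37 °C, and colonies counted.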
`Cl.Nc1nc2cc(NC(=O)Nc3ccc(Cl)c(Cl)c3)ccc2n1CCCc1ccccc1`: the Activity result is listed as “Non-Toxic”. In the case of `CCCCCOc1ccc(C(=O)Nc2ccc3c(c2)nc(N)n3CCCc2ccccc2)cc1.Cl`, the “growth inhibition (GI)” value was “Non-Toxic”.

Another series concerns Salmonella typhimurium. In words: Antibiofilm activity against Salmonella typhimurium ATCC 14028 after 24 hrs by crystal violet staining based assay. To be noted: Salmonella enterica, ATCC 14028, 24 h. Type of series: functional, organism-based, Salmonella enterica subsp. enterica serovar Typhimurium. The method, boiled down:
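S. Typhimurium ATCC 14028 overnight TSB culture subcultured to OD600 0.08 in 1:20 TSB:water, compound added at set concentrations, static incubation in PVC 96-well plates 24 h at 30 °C. IC50 from dose-response curves.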
`CCCCCc1ccc(C(=O)Nc2ccc3c(c2)nc(N)n3C)cc1` returned an IC50 of 20 to 40 µM. The same measure, in the same setting: with `CCCCCc1ccc(C(=O)Nc2ccc3c(c2)nc(N)n3C(C)C)cc1` the figure was 20 to 40 µM; with `CCCCCc1ccc(C(=O)Nc2ccc3c(c2)nc(N)n3CCCC)cc1`, 15 to 20 µM. The same measure, in the same setting: next, `CCCCCCn1c(N)nc2cc(NC(=O)c3ccc(CCCCC)cc3)ccc21`: 10.8 µM.

`CCCCCCCCn1c(N)nc2cc(NC(=O)c3ccc(CCCCC)cc3)ccc21` yielded an IC50 of 6.66 µM. Still for that read-out and setting: next, `CCCCCCCCCCCCn1c(N)nc2cc(NC(=O)c3ccc(CCCCC)cc3)ccc21`: 20 to 40 µM; `CCCCCc1ccc(C(=O)Nc2ccc3c(c2)nc(N)n3C2CCCC2)cc1`: 15 to 20 µM. On the same count and under the same terms, next, `CCCCCc1ccc(C(=O)Nc2ccc3c(c2)nc(N)n3CCc2c[nH]c3ccccc23)cc1`: 10 to 15 µM; `CCCCCc1ccc(C(=O)Nc2ccc3c(c2)nc(N)n3CCCc2ccccc2)cc1`: 13.1 µM.

Turning to `CCCCCc1ccc(C(=O)Nc2ccc3c(c2)nc(N)n3CCCCc2ccccc2)cc1`, the IC50 is 9.59 µM. Same read-out and setting: next, `CCCCCCn1c(N)nc2ccc(NC(=O)c3ccc(CCCCC)cc3)cc21`: 10 to 15 µM. On the same count and under the same terms, next, `CCCCCc1ccc(C(=O)Nc2ccc3c(c2)nc(N)n3CCc2cnc[nH]2)cc1`: 20 to 40 µM; `Cl.Nc1nc2cc(NC(=O)c3cc(Cl)cc(Cl)c3)ccc2n1CCCc1ccccc1`: 10 to 15 µM. `CCCCCCc1ccc(C(=O)Nc2ccc3c(c2)nc(N)n3CCCc2ccccc2)cc1` registered an IC50 of 15 to 20 µM. The same measure, in the same setting: with `Cl.Nc1nc2cc(NC(=O)Nc3ccc(Cl)c(Cl)c3)ccc2n1CCCc1ccccc1` the figure was 7.69 µM.

For the compound `CCc1ccc(C(=O)Nc2ccc3c(c2)nc(N)n3CCCc2ccccc2)cc1`, the IC50 lay in the range of 20 to 40 µM.

On to `CCCCOc1ccc(C(=O)Nc2ccc3c(c2)nc(N)n3CCCc2ccccc2)cc1`, for which the IC50 is 15 to 20 µM. For `CCCCCCCc1ccc(C(=O)Nc2ccc3c(c2)nc(N)n3CCCc2ccccc2)cc1`, the IC50 was 15 to 20 µM. Still for that read-out and setting: next, `Cl.Nc1nc2cc(NC(=O)c3ccc(Cl)c(Cl)c3)ccc2n1CCCc1ccccc1`: 6.3 µM; `CCCCCOc1ccc(C(=O)Nc2ccc3c(c2)nc(N)n3CCCc2ccccc2)cc1.Cl`: 5.22 µM; `CCCCCCCC(=O)Nc1ccc2c(c1)nc(N)n2CCCc1ccccc1`: greater than 40 µM.

On to `CCCCCCCCCCn1c(N)nc2cc(NC(=O)c3ccc(CCCCC)cc3)ccc21`, for which the IC50 was in the range of 20 to 40 µM. Still for that read-out and setting: next, `CCCCCc1ccc(C(=O)Nc2ccc3nc(N)n(C)c3c2)cc1`: 20 to 40 µM; `CCCCCCCCCC(=O)Nc1ccc2c(c1)nc(N)n2CCCc1ccccc1`: 10 to 15 µM. On the same count and under the same terms, next, `CCCc1ccc(C(=O)Nc2ccc3c(c2)nc(N)n3CCCc2ccccc2)cc1`: 15 to 20 µM; `CCCCCc1ccc(C(=O)Nc2ccc3nc(N)n(CC)c3c2)cc1`: 20 to 40 µM. For the compound `CCCCCCCCCCCC(=O)Nc1ccc2c(c1)nc(N)n2CCCc1ccccc1`, the IC50 is greater than 50 µM. Still for that read-out and setting: next, `CCCCCc1ccc(C(=O)Nc2ccc3c(c2)nc(N)n3CC(C)C)cc1`: 10 to 15 µM; `CCCCCc1ccc(C(=O)Nc2ccc3nc(N)n(CCCC)c3c2)cc1`: 10 to 15 µM. Same read-out and setting: with `CCCCCCC(=O)Nc1ccc2c(c1)nc(N)n2CCCc1ccccc1` the figure was 20 to 40 µM. The same measure, in the same setting: with `CCCCc1ccc(C(=O)Nc2ccc3c(c2)nc(N)n3CCCc2ccccc2)cc1` the figure was 10 to 15 µM.

`CCCCCCCCCCC(=O)Nc1ccc2c(c1)nc(N)n2CCCc1ccccc1` came in with an IC50 of 10 to 15 µM. The same measure, in the same setting: next, `Nc1nc2cc(C(=O)Nc3ccc(Cl)c(Cl)c3)ccc2n1CCCc1ccccc1`: 12.6 µM; `Nc1nc2cc(NC(=O)c3ccc(Br)c(Br)c3)ccc2n1CCCc1ccccc1`: 5.38 µM. On the same count and under the same terms, with `CCCCCCCCc1ccc(C(=O)Nc2ccc3c(c2)nc(N)n3CCCc2ccccc2)cc1` the figure was greater than 50 µM; with `CCCCCc1ccc(C(=O)Nc2ccc3c(c2)nc(N)n3C2CCCCC2)cc1`, 15 to 20 µM. Same read-out and setting: next, `CCCOc1ccc(C(=O)Nc2ccc3c(c2)nc(N)n3CCCc2ccccc2)cc1`: 10 to 15 µM. The compound `CCCCCCCCC(=O)Nc1ccc2c(c1)nc(N)n2CCCc1ccccc1` yielded an IC50 of 15 to 20 µM. Same read-out and setting: with `Nc1nc2cc(NC(=O)c3cc(Br)cc(Br)c3)ccc2n1CCCc1ccccc1` the figure was 5.58 µM. Same read-out and setting: with `CCCCCc1ccc(C(=O)Nc2ccc3nc(N)n(C(C)C)c3c2)cc1` the figure was 20 to 40 µM; with `CCCCCCCCCCCCCC(=O)Nc1ccc2c(c1)nc(N)n2CCCc1ccccc1`, greater than 50 µM. On the same count and under the same terms, with `CCCCCc1ccc(C(=O)Nc2ccc3[nH]c(N)nc3c2)cc1` the figure was 20 to 40 µM.

The test system of another series is Galleria mellonella. In words: Toxicity in Galleria mellonella at 400 mg/kg. Type of series: organism-based. To be noted: in vivo.
`Cl.Nc1nc2cc(NC(=O)c3cc(Cl)cc(Cl)c3)ccc2n1CCCc1ccccc1`: the Activity entry was “Non-Toxic”. Still for that read-out and setting: with `Cl.Nc1nc2cc(NC(=O)c3ccc(Cl)c(Cl)c3)ccc2n1CCCc1ccccc1` the entry was “Non-Toxic”.
